Measurements from ChEMBL document CHEMBL3588792, “Selective Acetamidine-Based Nitric Oxide Synthase Inhibitors: Synthesis, Docking, and Biological Studies” (ACS Med Chem Lett, 2015).
The source made the active and inactive calls. No cut-off for these calls is given here.

What was measured:
[1] = molecular target: T1, Nitric oxide synthase, inducible (Mus musculus, UniProt P29477); experiment: Inhibition of mouse recombinant iNOS using [3H]L-arginine substrate assessed as formation of [3H]L-citruline by liquid scintillation counting analysis
T1 sequence (P29477 whole entry): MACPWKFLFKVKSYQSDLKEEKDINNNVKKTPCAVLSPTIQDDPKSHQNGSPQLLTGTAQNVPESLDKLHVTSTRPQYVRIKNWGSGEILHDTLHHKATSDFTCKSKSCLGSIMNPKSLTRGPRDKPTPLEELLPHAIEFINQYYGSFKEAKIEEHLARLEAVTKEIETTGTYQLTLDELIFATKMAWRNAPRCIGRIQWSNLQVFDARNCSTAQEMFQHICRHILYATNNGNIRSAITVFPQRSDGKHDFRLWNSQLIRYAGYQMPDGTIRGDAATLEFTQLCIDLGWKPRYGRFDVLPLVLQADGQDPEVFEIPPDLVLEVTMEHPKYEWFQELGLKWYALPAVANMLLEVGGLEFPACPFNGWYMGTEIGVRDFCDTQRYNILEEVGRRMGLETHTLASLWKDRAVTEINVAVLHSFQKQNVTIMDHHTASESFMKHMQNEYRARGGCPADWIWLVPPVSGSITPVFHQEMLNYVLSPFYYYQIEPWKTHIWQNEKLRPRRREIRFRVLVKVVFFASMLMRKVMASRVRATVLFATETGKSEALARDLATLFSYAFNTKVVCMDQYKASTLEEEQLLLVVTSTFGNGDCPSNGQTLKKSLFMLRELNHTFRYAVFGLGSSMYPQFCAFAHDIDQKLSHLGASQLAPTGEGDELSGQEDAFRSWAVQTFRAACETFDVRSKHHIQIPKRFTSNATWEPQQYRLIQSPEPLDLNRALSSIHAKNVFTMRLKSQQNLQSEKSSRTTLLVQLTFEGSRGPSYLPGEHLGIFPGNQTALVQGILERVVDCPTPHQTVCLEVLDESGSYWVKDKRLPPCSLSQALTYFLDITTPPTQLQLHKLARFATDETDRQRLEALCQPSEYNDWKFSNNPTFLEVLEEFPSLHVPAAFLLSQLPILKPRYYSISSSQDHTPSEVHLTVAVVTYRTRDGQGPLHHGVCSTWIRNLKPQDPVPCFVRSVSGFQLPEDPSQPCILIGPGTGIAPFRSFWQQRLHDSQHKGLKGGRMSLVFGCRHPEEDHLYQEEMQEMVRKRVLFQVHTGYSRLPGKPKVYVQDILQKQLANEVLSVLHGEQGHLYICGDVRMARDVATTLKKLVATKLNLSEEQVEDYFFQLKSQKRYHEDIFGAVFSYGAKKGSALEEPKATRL
How it was run: (§1)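 Recombinant enzyme inhibition was read as [3H]L-citrulline formed from [3H]L-arginine. Each inhibitor was tested at seven concentrations in triplicate, with IC50 given as mean ± SD. Selectivity is the eNOS IC50 divided by the iNOS IC50.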

Nitric oxide synthase 3 = molecular target: T2, Nitric oxide synthase 3 (Bos taurus, UniProt P29473); experiment: Inhibition of bovine recombinant eNOS using [3H]L-arginine substrate assessed as formation of [3H]L-citruline by liquid scintillation counting analysis; how it was run: as §1
T2 sequence (P29473 whole entry): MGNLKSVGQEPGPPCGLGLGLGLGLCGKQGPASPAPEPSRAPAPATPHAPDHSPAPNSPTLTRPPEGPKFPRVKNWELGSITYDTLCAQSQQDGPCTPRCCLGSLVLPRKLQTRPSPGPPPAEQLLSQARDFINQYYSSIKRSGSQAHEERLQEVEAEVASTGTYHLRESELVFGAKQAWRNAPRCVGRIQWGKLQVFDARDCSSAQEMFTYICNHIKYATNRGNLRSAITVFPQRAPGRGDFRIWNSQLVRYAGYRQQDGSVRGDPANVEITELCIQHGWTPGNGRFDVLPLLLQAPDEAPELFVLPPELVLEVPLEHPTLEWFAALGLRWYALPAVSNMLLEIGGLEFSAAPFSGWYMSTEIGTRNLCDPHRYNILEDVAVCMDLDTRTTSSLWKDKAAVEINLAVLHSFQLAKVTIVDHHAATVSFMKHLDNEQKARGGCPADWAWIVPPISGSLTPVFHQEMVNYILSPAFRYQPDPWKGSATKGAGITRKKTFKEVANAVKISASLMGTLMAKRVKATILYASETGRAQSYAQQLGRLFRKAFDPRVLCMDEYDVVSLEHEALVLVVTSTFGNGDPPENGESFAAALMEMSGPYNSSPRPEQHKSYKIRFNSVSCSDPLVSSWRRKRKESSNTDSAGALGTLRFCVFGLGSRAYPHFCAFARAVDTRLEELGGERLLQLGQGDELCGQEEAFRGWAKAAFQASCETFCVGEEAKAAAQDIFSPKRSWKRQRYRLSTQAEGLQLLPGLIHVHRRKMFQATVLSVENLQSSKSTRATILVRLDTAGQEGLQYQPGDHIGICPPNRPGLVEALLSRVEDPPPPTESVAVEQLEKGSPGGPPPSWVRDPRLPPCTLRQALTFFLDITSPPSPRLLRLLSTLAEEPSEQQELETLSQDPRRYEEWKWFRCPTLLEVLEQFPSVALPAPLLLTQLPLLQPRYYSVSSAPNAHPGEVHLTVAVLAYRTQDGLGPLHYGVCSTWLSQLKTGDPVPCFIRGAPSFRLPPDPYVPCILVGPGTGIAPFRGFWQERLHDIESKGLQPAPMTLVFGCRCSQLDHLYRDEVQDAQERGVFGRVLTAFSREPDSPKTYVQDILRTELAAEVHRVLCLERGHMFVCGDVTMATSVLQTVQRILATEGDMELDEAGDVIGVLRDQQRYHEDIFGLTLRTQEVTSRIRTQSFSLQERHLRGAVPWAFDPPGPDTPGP

[2] = Selectivity ratio of IC50 for bovine recombinant eNOS to IC50 for mouse recombinant iNOS
Rattus norvegicus [3] = species on record: Rattus norvegicus; experiment: Reduction of Ach-mediated NO-dependent precontracted Sprague-Dawley rat mesenteric vascular artery vasorelaxation measured at 100 uM/30 mins preincubation; type: functional, organism-based
How it was run: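 Isolated SD rat mesenteric arteries precontracted with 10 μM NA to about 80% of maximal vasoconstriction. Preincubation 30 min at 100 μM, then dose-response to ACh (0.01–3 μM/30 s) for NO-dependent (eNOS-mediated) vasorelaxation, compared with control curve. Mean ± SEM of duplicates, four independent experiments; two-way repeated-measures ANOVA.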

Rattus norvegicus [4] = species on record: Rattus norvegicus; experiment: Reduction of Ach-mediated NO-dependent precontracted Sprague-Dawley rat mesenteric vascular artery vasorelaxation measured at 0.43 uM/30 mins preincubation; type: functional, organism-based
How it was run: (§2)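 Mesenteric arteries were isolated from SD rats and precontracted to ~80% of maximal constriction with 10 μM NA. The inhibitor was preincubated for 30 min, then ACh dose-response curves were run (0.01–3 μM/30 s) against control, followed by L-NAME (100 μM). Data are mean ± SEM of duplicates from four independent experiments, analysed by two-way repeated-measures ANOVA.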

Rattus norvegicus [5] = species on record: Rattus norvegicus; experiment: Reduction of Ach-mediated NO-dependent precontracted Sprague-Dawley rat mesenteric vascular artery vasorelaxation measured up to 0.7 uM/30 mins preincubation; type: functional, organism-based; how it was run: as §2
Rattus norvegicus [6] = species on record: Rattus norvegicus; experiment: Reduction of Ach-mediated NO-dependent precontracted Sprague-Dawley rat mesenteric vascular artery vasorelaxation measured at 0.85 uM/30 mins preincubation; type: functional, organism-based; how it was run: as §2
Rattus norvegicus [7] = species on record: Rattus norvegicus; experiment: Reduction of Ach-mediated NO-dependent precontracted Sprague-Dawley rat mesenteric vascular artery vasorelaxation measured at 1 to 1.2 uM/30 mins preincubation; type: functional, organism-based; how it was run: as §2
Rattus norvegicus [8] = species on record: Rattus norvegicus; experiment: Induction of NA-induced LPS-treated Sprague-Dawley rat mesenteric vascular artery vasoconstriction effect measured at 0.43 uM/30 mins preincubation; type: functional, organism-based
How it was run: (§3)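 Mesenteric arteries came from SD rats injected with LPS. NA dose-response curves (10 nM–10 μM) were recorded before and after 30 min preincubation with inhibitor. Read-outs were peak perfusion pressure (mmHg) and duration as AUC (mmHg × sec). Data are mean ± SEM of duplicates from four independent experiments.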

Rattus norvegicus [9] = species on record: Rattus norvegicus; experiment: Induction of NA-induced LPS-treated Sprague-Dawley rat mesenteric vascular artery vasoconstriction effect measured at 1 uM/30 mins preincubation; type: functional, organism-based; how it was run: as §3
Rattus norvegicus [10] = species on record: Rattus norvegicus; experiment: Induction of NA-induced LPS-treated Sprague-Dawley rat mesenteric vascular artery vasoconstriction effect measured at 100 uM/30 mins preincubation; type: functional, organism-based; how it was run: as §3
Rattus norvegicus [11] = species on record: Rattus norvegicus; experiment: Induction of NA-induced LPS-treated Sprague-Dawley rat mesenteric vascular artery vasoconstriction effect measured at 0.43 uM/30 mins preincubation relative to basal level; type: functional, organism-based; how it was run: as §3
Rattus norvegicus [12] = species on record: Rattus norvegicus; experiment: Induction of NA-induced LPS-treated Sprague-Dawley rat mesenteric vascular artery vasoconstriction effect measured at 100 uM/30 mins preincubation relative to basal level; type: functional, organism-based
Rattus norvegicus [13] = species on record: Rattus norvegicus; experiment: Reduction of Ach-mediated NO-dependent precontracted Sprague-Dawley rat mesenteric vascular artery vasorelaxation measured at 1 uM/30 mins preincubation; type: functional, organism-based; how it was run: as §2
Rattus norvegicus [14] = species on record: Rattus norvegicus; experiment: Induction of NA-induced LPS-treated Sprague-Dawley rat mesenteric vascular artery vasoconstriction effect measured at 1 uM/30 mins preincubation relative to basal level; type: functional, organism-based; how it was run: as §3

Row | Compound | IC50 [1] | IC50 (Nitric oxide synthase 3) | Ratio IC50 [2] | other results
1 | CC(=N)NCc1cccc(CNCc2ccccc2[N+](=O)[O-])c1 | 0.1 µM | 30 µM | 300 | –
2 | CC(=N)NCc1cccc(CNC(=O)CCC(=O)O)c1 | 0.428 µM | > 1000 µM | > 2300 | inhibition (Rattus norvegicus [3]): inactive; inhibition (Rattus norvegicus [4]): inactive; inhibition (Rattus norvegicus [5]): inactive; Activity (Rattus norvegicus [6]): Active; Activity (Rattus norvegicus [7]): Active; Activity (Rattus norvegicus [8]): Active; Activity (Rattus norvegicus [9]): Active; Activity (Rattus norvegicus [10]): Active; Activity (Rattus norvegicus [11]): Active
3 | CC(=N)NCc1cccc(CNC(=O)CCN)c1 | > 10 µM | – | – | –
4 | COC(=O)[C@@H](N)CCCNC(=N)N[N+](=O)[O-] | – | – | – | inhibition (Rattus norvegicus [3]): Active; Activity (Rattus norvegicus [12]): Active
5 | CC(=N)NCc1cccc(CN(Cc2ccc([N+](=O)[O-])cc2)Cc2ccc([N+](=O)[O-])cc2)c1 | 0.5 µM | 100 µM | 200 | –
6 | CC(=N)NCc1cccc(CN)c1 [1400W] | 0.1 µM | – | – | inhibition (Rattus norvegicus [13]): inactive; Activity (Rattus norvegicus [14]): Active
7 | CC(=N)NCc1cccc(CNC(=O)CCCN)c1 | > 10 µM | – | – | –
8 | CC(=N)NCc1cccc(CNC(=O)CN)c1 | > 10 µM | – | – | –
9 | CC(=N)NCc1cccc(CNC(=O)c2ccc(C(=O)O)cc2)c1 | 0.165 µM | 90.8 µM | 550 | –
10 | CC(=N)NCc1cccc(CNC(=O)CC(=O)O)c1 | > 10 µM | – | – | –
